# Active and inactive are the calls of the source. The rule behind the calls is not given here.
# Assays:
# MDR1 = test: Permeability in rat LLC-PK1 cells expressing MDR1
# KMS-12-BM [1] = test: Induction of apoptosis in human KMS-12-BM cells assessed as increase in cleaved caspase 7 levels at […] after 4 to 72 hrs by Western blot method; format: functional, cell-based
# [2] = Intrinsic clearance in human liver microsomes at 1 uM after 30 mins by LC-MS HRMS analysis; format: ADME; details: read-out: CLH
# KMS-12-BM [3] = test: Induction of apoptosis in human KMS-12-BM cells assessed as increase in cleaved caspase 6 levels at […] after 4 to 72 hrs by Western blot method; format: functional, cell-based
# [4] = Inhibition of Pim signaling in human KMS-12-BM cells assessed as upregulation of Pim1 expression at […] after 4 to 72 hrs by Western blot method; format: cell-based
# [5] = Inhibition of Pim signaling in human KMS-12-BM cells assessed as upregulation of Pim2 expression at […] after 4 to 72 hrs by Western blot method; format: cell-based
# KMS-12-BM [6] = test: Induction of apoptosis in human KMS-12-BM cells assessed as increase in cleaved-PARP levels at […] after 4 to 72 hrs by Western blot method; format: functional, cell-based
# [7] = Antiproliferative activity against PTEN-deficient human OPM2 cells after 72 hrs by CellTiter-Glo assay; format: functional, cell-based; details: OPM-2, 72 h
# [8] = Antiproliferative activity against human MOLP2 cells after 72 hrs by CellTiter-Glo assay; format: functional, cell-based; details: MOLP-2, 72 h
# [9] = Antiproliferative activity against human U266B1 cells harboring BRAF mutant after 72 hrs by CellTiter-Glo assay; format: functional, cell-based; details: U-266, 72 h
# [10] = Antiproliferative activity against human MM1S cells after 72 hrs by CellTiter-Glo assay; format: functional, cell-based; details: MM1.S
# [11] = Oral bioavailability in Sprague-Dawley rat at 5 mg/kg; format: ADME, organism-based; details: in vivo
# Outline: (§1)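 Male Sprague Dawley rats, 3 animals per dosing route, mean values. iv dose 2 mg/kg as a solution in DMSO; po dose 5 mg/kg in 1% Tween 80, 2% HPMC, 97% water/methanesulfonic acid pH 2.2.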
# [12] = tested on: Receptor-type tyrosine-protein kinase FLT3 (Homo sapiens), P36888 [D835Y]; test: Competitive binding affinity to partial length […] human FLT3 D835Y expressed in bacterial expression system at 10 uM by kinomescan method relative to control
# Outline: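 Single-concentration (10 µM) screen in the scanMAX competition-binding panel of protein and lipid kinases and their common mutants. Binding is expressed as percentage of control (POC).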
# [13] = AUC (0 to infinity) in Sprague-Dawley rat at 5 mg/kg, po; format: ADME, organism-based; set-up: dose 5 mg/kg, route oral, time infinity; details: in vivo
# Outline: as §1
# [14] = target: Phosphatidylinositol 4-phosphate 5-kinase type-1 gamma (Homo sapiens) (UniProt O60331); test: Competitive binding affinity to partial length wild type human PIP5K1C expressed in mammalian expression system at 10 uM by kinomescan method relative to control
# Outline: (§2)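 DiscoveRX scanMAX kinase panel of protein and lipid kinases and common mutants; competitive binding of compound at 10 µM expressed as percentage of control (POC).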
# [15] = Clearance in Sprague-Dawley rat at 2 mg/kg, iv relative to liver blood flow; format: ADME, organism-based; details: in vivo
# Outline: as §1
# [16] = target: Glycogen synthase kinase-3 alpha (Homo sapiens) (UniProt P49840); test: Competitive binding affinity to full length wild type human GSK3A expressed in bacterial expression system at 10 uM by kinomescan method relative to control
# Outline: as §2
# [17] = Mean residence time in Sprague-Dawley rat at 2 mg/kg, iv; format: ADME, organism-based; details: in vivo
# Outline: as §1
# [18] = Effect on total BAD levels in human KMS-12-BM cells at […] after 4 to 72 hrs by Western blot method; format: ADME, cell-based
# [19] = Antiproliferative activity against human KARPAS620 cells after 72 hrs by CellTiter-Glo assay; format: functional, cell-based; details: Karpas-620, 72 h
# [20] = Clearance in Sprague-Dawley rat at 2 mg/kg, iv; format: ADME, organism-based; details: in vivo
# Outline: as §1
# KMS-12-BM [21] = test: Induction of apoptosis in human KMS-12-BM cells assessed as increase in cleaved caspase 3 levels at […] after 4 to 72 hrs by Western blot method; format: functional, cell-based
# [22] = target: Voltage-gated inwardly rectifying potassium channel KCNH2 (Homo sapiens, UniProt Q12809); test: Inhibition of radiolabeled dofetilide binding to human ERG expressed in HEK293 cells
# [23] = Antiproliferative activity against human SKMM-2 cells after 72 hrs by CellTiter-Glo assay; format: functional, cell-based; details: SK-MM-2, 72 h
# [24] = Antiproliferative activity against human KMS12PE cells after 72 hrs by CellTiter-Glo assay; format: functional, cell-based; details: KMS-12-PE
# [25] = Antiproliferative activity against human JJN-3 cells after 72 hrs by CellTiter-Glo assay; format: functional, cell-based; details: JJN-3, 72 h
# [26] = Antiproliferative activity against human MM1R cells after 72 hrs by CellTiter-Glo assay; format: functional, cell-based; details: MM.1R
# [27] = Antiproliferative activity against human KMS26 cells after 72 hrs by CellTiter-Glo assay; format: functional, cell-based; details: KMS-26, 72 h
# [28] = Antiproliferative activity against human RPMI8226 cells after 72 hrs by CellTiter-Glo assay; format: functional, cell-based; details: RPMI-8226, 72 h
# [29] = target: Mitogen-activated protein kinase 15 (Homo sapiens) (UniProt Q8TD08); test: Competitive binding affinity to partial length wild type human ERK8 expressed in bacterial expression system at 10 uM by kinomescan method relative to control
# Outline: as §2
# [30] = target: Mitogen-activated protein kinase 13 (Homo sapiens) (UniProt O15264); test: Competitive binding affinity to full length wild type human p38delta expressed in bacterial expression system at 10 uM by kinomescan method relative to control
# Outline: as §2
# [31] = Inhibition of Pim signaling in human KMS-12-BM cells assessed as upregulation of Pim3 expression at […] after 4 to 72 hrs by Western blot method; format: cell-based
# [32] = target: Homeodomain-interacting protein kinase 2 (Homo sapiens) (UniProt Q9H2X6); test: Competitive binding affinity to partial length wild type human HIPK2 expressed in mammalian expression system at 10 uM by kinomescan method relative to control
# Outline: as §2
# [33] = Intrinsic clearance in rat liver microsomes at 1 uM after 30 mins by LC-MS HRMS analysis; format: ADME; details: read-out: CLH
# [34] = Antiproliferative activity against human KMS28BM cells after 72 hrs by CellTiter-Glo assay; format: functional, cell-based; details: KMS-28BM
# [35] = target: Homeodomain-interacting protein kinase 1 (Homo sapiens) (UniProt Q86Z02); test: Competitive binding affinity to partial length wild type human HIPK1 expressed in mammalian expression system at 10 uM by kinomescan method relative to control
# Outline: as §2
# [36] = target: Casein kinase II subunit alpha (Homo sapiens) (UniProt P68400); test: Competitive binding affinity to full length wild type human CSNK2A1 expressed in mammalian expression system at 10 uM by kinomescan method relative to control
# Outline: as §2
# Homo sapiens = species: Homo sapiens; test: Competitive binding affinity to wild type human DYRK at 10 uM by kinomescan method relative to control
# Outline: as §2
# [37] = Aqueous solubility in pH 6.8 FsSIF after 48 to 72 hrs by HPLC analysis; format: physicochemical
# Outline: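 Aqueous solubility determined in 0.01N HCl, PBS (pH 7.4) and FaSIF (pH 6.8).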
# Chain of Phosphatidylinositol 4-phosphate 5-kinase type-1 gamma (Homo sapiens) (O60331 whole entry): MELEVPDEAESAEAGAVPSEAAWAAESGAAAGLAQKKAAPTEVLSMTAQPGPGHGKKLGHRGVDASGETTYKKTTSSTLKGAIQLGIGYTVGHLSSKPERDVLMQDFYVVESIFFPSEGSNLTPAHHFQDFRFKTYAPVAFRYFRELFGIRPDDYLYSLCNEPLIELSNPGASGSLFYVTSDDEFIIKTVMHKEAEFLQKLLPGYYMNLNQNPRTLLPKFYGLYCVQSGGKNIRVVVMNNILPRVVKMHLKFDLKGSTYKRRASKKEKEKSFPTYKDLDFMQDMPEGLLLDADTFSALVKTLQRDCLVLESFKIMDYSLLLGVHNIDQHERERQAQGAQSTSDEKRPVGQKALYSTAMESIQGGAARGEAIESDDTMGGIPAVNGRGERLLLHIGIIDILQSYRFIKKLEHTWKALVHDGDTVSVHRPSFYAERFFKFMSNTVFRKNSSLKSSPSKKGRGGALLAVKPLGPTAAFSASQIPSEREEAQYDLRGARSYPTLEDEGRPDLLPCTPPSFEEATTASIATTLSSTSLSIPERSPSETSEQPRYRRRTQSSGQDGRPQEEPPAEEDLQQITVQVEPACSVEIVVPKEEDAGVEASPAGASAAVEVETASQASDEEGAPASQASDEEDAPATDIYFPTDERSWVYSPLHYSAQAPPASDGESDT
# Chain of Homeodomain-interacting protein kinase 1 (Homo sapiens) (Q86Z02 whole entry, looked up): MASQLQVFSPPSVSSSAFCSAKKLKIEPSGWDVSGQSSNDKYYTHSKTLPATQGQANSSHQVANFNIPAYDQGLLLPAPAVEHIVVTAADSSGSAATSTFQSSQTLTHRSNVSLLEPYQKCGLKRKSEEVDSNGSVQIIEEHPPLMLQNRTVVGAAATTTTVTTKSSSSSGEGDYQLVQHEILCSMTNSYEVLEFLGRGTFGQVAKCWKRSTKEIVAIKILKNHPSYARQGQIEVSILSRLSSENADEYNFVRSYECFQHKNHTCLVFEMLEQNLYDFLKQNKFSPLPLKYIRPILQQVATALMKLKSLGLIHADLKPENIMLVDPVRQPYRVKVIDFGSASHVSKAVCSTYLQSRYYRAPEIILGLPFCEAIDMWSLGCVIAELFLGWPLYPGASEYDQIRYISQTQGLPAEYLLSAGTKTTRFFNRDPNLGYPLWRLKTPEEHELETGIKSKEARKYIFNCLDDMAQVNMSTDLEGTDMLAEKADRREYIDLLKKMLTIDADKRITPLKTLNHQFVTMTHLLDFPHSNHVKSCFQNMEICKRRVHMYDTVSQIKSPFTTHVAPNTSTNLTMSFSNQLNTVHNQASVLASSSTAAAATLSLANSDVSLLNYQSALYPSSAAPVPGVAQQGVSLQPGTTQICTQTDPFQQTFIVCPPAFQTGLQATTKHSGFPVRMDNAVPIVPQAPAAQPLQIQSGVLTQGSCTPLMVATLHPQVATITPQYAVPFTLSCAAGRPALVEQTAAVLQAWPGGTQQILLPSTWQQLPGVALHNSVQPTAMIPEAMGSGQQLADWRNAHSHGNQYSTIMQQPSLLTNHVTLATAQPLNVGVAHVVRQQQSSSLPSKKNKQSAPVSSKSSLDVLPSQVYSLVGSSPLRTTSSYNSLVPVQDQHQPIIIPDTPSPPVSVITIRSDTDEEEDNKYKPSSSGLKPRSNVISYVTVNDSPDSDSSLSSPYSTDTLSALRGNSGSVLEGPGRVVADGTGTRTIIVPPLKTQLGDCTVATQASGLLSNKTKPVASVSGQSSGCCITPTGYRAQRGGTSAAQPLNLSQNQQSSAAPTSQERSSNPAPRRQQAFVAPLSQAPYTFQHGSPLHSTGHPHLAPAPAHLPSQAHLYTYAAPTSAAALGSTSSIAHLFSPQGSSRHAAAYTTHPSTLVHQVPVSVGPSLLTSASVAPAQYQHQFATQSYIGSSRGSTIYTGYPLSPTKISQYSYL
# Chain of Mitogen-activated protein kinase 15 (Homo sapiens) (Q8TD08 whole entry): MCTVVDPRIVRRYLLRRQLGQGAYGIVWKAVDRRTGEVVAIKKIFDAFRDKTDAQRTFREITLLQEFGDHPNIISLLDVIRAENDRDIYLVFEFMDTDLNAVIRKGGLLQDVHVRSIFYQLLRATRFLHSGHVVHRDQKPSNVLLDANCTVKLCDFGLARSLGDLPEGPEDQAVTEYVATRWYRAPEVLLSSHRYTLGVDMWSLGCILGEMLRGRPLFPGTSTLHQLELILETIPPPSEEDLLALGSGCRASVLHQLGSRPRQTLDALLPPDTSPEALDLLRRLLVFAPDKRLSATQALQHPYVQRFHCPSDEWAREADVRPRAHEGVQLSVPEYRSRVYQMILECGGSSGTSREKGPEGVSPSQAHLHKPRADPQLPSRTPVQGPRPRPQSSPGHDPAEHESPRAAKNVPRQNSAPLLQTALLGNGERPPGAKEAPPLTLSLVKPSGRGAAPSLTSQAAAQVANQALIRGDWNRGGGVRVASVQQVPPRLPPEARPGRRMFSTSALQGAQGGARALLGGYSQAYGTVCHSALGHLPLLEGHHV
# Chain of Homeodomain-interacting protein kinase 2 (Homo sapiens) (Q9H2X6 whole entry, looked up): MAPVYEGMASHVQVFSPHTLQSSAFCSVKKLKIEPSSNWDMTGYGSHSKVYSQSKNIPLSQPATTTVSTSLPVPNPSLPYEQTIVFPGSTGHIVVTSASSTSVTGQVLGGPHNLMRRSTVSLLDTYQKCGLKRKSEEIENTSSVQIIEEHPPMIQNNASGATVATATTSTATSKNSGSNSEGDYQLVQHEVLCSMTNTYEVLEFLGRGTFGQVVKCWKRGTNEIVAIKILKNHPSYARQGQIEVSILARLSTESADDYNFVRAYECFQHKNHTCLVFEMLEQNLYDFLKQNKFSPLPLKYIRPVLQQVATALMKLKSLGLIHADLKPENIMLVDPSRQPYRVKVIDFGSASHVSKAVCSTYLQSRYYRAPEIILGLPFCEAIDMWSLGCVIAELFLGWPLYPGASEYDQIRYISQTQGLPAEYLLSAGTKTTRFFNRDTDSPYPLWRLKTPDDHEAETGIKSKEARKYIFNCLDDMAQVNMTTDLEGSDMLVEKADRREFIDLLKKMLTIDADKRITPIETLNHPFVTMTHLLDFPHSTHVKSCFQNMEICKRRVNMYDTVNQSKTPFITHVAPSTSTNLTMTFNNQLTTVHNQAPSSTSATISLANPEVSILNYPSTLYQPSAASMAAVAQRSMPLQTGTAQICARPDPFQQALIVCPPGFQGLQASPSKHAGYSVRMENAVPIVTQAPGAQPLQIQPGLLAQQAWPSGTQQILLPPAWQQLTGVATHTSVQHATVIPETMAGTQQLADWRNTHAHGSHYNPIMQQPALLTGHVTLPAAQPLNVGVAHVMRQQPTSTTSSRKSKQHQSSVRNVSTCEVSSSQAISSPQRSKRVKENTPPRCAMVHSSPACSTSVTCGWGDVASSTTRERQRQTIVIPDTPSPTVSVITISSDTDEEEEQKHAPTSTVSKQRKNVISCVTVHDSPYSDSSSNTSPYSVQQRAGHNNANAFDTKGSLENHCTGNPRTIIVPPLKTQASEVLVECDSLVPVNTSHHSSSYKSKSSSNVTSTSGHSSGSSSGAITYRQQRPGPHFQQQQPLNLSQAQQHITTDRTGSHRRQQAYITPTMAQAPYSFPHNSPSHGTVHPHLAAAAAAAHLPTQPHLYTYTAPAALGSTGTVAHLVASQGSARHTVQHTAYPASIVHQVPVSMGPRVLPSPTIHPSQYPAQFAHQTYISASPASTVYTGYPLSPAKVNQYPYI
# Chain of Casein kinase II subunit alpha (Homo sapiens) (P68400 whole entry, looked up): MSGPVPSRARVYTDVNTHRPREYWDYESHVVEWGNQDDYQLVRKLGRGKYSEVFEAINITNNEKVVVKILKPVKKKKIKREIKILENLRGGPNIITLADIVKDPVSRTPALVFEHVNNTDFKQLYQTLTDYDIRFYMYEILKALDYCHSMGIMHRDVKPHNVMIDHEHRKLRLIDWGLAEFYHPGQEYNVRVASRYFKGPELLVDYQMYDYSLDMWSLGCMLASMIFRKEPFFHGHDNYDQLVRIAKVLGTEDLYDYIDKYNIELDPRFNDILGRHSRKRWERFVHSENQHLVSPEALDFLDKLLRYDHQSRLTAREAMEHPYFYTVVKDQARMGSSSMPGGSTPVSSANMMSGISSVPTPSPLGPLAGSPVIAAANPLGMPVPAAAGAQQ
# Chain of Mitogen-activated protein kinase 13 (Homo sapiens) (O15264 whole entry): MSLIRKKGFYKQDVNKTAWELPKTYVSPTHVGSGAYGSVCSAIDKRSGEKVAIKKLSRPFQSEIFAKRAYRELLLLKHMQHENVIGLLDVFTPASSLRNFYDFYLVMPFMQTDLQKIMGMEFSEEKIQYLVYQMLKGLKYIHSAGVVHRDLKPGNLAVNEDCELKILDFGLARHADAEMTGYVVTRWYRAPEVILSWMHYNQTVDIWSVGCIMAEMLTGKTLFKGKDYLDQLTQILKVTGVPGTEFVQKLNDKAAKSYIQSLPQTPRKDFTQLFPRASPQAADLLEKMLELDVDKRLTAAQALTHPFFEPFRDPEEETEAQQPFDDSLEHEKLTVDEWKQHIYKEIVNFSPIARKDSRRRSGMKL
# Chain of Glycogen synthase kinase-3 alpha (Homo sapiens) (P49840 2-483 limits assumed): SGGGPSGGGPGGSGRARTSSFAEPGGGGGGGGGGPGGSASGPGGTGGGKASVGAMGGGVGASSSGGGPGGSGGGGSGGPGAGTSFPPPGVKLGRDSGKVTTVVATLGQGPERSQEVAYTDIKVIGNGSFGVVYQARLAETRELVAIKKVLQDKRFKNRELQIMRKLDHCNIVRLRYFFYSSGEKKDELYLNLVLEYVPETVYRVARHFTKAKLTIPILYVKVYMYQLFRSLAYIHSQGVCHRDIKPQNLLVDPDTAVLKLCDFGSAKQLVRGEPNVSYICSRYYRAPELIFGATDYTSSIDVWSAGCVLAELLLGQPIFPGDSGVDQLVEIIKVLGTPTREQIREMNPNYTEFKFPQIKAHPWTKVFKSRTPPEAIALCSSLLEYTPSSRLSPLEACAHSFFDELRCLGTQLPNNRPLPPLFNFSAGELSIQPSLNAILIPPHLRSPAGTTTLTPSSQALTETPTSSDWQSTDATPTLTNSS
compound,measurement,setting,value
C[C@@H]1C[C@H](N)CN(c2ccncc2Nc2ncc3ccc(-c4c(F)cccc4F)nn23)C1,Papp,MDR1,4.5 ×10⁻⁶ cm/s
same,Activity,KMS-12-BM [1],Active
same,microsomal CLint at 1 µM,[2],69 µL/min/mg
same,Activity,KMS-12-BM [3],Active
same,Activity,[4],Active
same,Activity,[5],Active
same,Activity,KMS-12-BM [6],Active
same,IC50,[7],4380 nM
same,IC50,[8],332 nM
same,IC50,[9],10000 nM
same,IC50,[10],361 nM
same,F,[11],17%
same,Activity,[12],6.1%
same,AUC,[13],3.5 µM·h
same,Activity,[14],7%
same,CL,[15],40%
same,Activity,[16],1.4%
same,MRT,[17],4.3 h
same,Activity,[18],Non-Toxic
same,IC50,[19],162 nM
same,CL,[20],23.3 mL/min/kg
same,Activity,KMS-12-BM [21],Active
same,IC50,[22],1000 nM
same,IC50,[23],228 nM
same,IC50,[24],130 nM
same,IC50,[25],375 nM
same,IC50,[26],457 nM
same,IC50,[27],393 nM
same,IC50,[28],569 nM
same,Activity,[29],0.65%
same,Activity,[30],8.4%
same,Activity,[31],Active
same,Activity,[32],1.8%
same,microsomal CLint at 1 µM,[33],> 399 µL/min/mg
same,IC50,[34],86 nM
same,Activity,[35],7%
same,Activity,[36],4.2%
same,Activity,Homo sapiens,3.4%
same,solubility,[37],150 µg/mL

# — ChEMBL document CHEMBL3864151, “Discovery of imidazopyridazines as potent Pim-1/2 kinase inhibitors” (Bioorg Med Chem Lett, 2016)
